The subject of data set [1] is HL-60. Put plainly: Cytotoxicity against human HL60 cells after 48 hrs by MTT assay. In kind it is functional, cell-based. The following applies: HL-60, 48 h. The gist of the method:
(§1)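 MTT assay in HL-60 and K562 leukemia cells. Cells were seeded at 6000–10,000 per well, then treated in triplicate with a concentration gradient for 48 h at 37 °C. IC50 was taken from the dose–response curve as the average of triplicates.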

Data set [2] has as its system A549. Put plainly: Cytotoxicity against human A549 cells after 72 hrs by SRB method. The data set is classed as functional, cell-based. The following applies: A549, 72 h. The method in brief: (§2)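 SRB assay in AGS and A549 solid tumour cells. Cells were seeded at 6000–10,000 per well, then exposed in triplicate to a concentration gradient for 72 h at 37 °C. IC50 was read from the dose–response curve as the average of triplicates.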
A general note: The SRB assay estimates cell density from bound dye.

Data set [3] can be described thus: Octanol-water partition coefficient, log P of the compound. The data set is classed as physicochemical. The gist of the method:
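Octanol–water partition coefficient; each reported P is the average of three measurements.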

Data set [4] concerns K562. Briefly: Cytotoxicity against human K562 cells after 48 hrs by MTT assay. In kind it is functional, cell-based. The following applies: K562, 48 h. The gist of the method: as §1
In data set [5] the test system is AGS. Briefly: Cytotoxicity against human AGS cells after 72 hrs by SRB method. In kind it is functional, cell-based. The gist of the method:
as §2

Data set [6] relates to Plasma. Put plainly: Metabolic stability in human plasma at 1 ug/ml within 24 hrs. In kind it is ADME, cell-free. The method in brief: (§3)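 Compound (100 µg/mL stock in acetonitrile, 1.0 mL) was added to 4.0 mL preincubated human plasma, mouse plasma or pH 7.4 phosphate buffer and held at 37 °C. Protein was precipitated with cold acetonitrile and the sample centrifuged. Supernatant was analysed by C18 HPLC with CH3CN/H2O 45:55 at 1.0 mL/min.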

Data set [7] in a line: Stability at pH 7.4 PBS at 1 ug/ml after 8 hrs. The data set is classed as physicochemical. Particulars: buffer, pH 7.4, 8 h. The method in brief: as §3
A short description of data set [8]: Stability at pH 7.4 PBS at 1 ug/ml within 8 hrs. In kind it is physicochemical. The following applies: buffer, pH 7.4, 8 h. The method in brief: as §3
Data set [9] relates to Plasma. Briefly: Metabolic stability in mouse plasma at 1 ug/ml after 2 hrs. In kind it is ADME, cell-free. The gist of the method: as §3
Data set [10] has as its system Calf thymus DNA. Briefly: Binding affinity to calf thymus DNA after 24 hrs by circular dichroism. The data set is classed as nucleic-acid assay. The following applies: Bos taurus. The method in brief: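 CT DNA dissolved and annealed in 10 mM PBS pH 7.2, then mixed with compound at 0, 10, 20 or 50 µg/mL. Mixtures were incubated 24 h at 37 °C in the dark. CD spectra were recorded from 200–320 nm in 1 cm quartz cells, with compound-only solutions in PBS as blanks.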

The source made the active and inactive calls. No cut-off for these calls is given here. A value given as a limit tells only on which side of the number the result lay.

As usually defined, the IC50 is the concentration that gives 50% inhibition. A high value points to lower potency. Broadly, the logP is a log measure of how a compound divides between an organic and an aqueous phase. Low values mean a more hydrophilic compound, high ones a more lipophilic compound.

`COc1cc([C@@H]2c3cc4c(cc3[C@@H](N[C@@H](Cc3ccccc3)C(=O)OCCCCn3cc(F)c(=O)[nH]c3=O)[C@H]3COC(=O)[C@H]23)OCO4)cc(OC)c1O`: the IC50 in data set [1] was 0.42 µM; in data set [2], 0.3 µM; in [4] it was 9.2 µM; in data set [5], 23.7 µM. In [3], the logP was determined as 0.43.

With `COc1cc([C@@H]2c3cc4c(cc3[C@@H](N[C@@H](CC(C)C)C(=O)OCCCCCn3cc(F)c(=O)[nH]c3=O)[C@H]3COC(=O)[C@H]23)OCO4)cc(OC)c1O`, the IC50 in [1] stood at 0.31 µM; in data set [2], 0.53 µM; in data set [4], 6 µM; in [5] it was 23.5 µM. In [3], this compound returned a logP of 0.51.

On to `COc1cc([C@@H]2c3cc4c(cc3[C@@H](N[C@@H](Cc3ccccc3)C(=O)OCCCCCn3cc(F)c(=O)[nH]c3=O)[C@H]3COC(=O)[C@H]23)OCO4)cc(OC)c1O`, for which the IC50 in data set [1] was 0.04 µM; in [2] it was less than 0.01 µM; in data set [4], 13.2 µM; in data set [5], 38.8 µM. The Stability result is “Stable” in data set [6], “Unstable” in data set [7], “Stable” in [8] and “Unstable” in [9]. Also, the logP in data set [3] was 0.29. Further, the outcome in data set [10] was Active.

For `CC[C@H](C)[C@H](N[C@@H]1c2cc3c(cc2[C@@H](c2cc(OC)c(O)c(OC)c2)[C@H]2C(=O)OC[C@@H]21)OCO3)C(=O)OCCCn1cc(F)c(=O)[nH]c1=O`, the IC50 in [1] is 0.24 µM; in [2], 0.18 µM; in data set [4] it was 5.1 µM; in [5], 56.2 µM. The logP in data set [3] was 0.59.

For `COc1cc([C@@H]2c3cc4c(cc3[C@@H](N[C@H](C(=O)OCCCn3cc(F)c(=O)[nH]c3=O)[C@@H](C)O)[C@H]3COC(=O)[C@H]23)OCO4)cc(OC)c1O`, the IC50 was determined as 23.2 µM in data set [1], 6.95 µM in [2], 30.8 µM in data set [4] and 141 µM in [5]. In [3], the logP was -0.12.

For the compound `COc1cc([C@@H]2c3cc4c(cc3[C@@H](N[C@@H](CCSC)C(=O)OCCCn3cc(F)c(=O)[nH]c3=O)[C@H]3COC(=O)[C@H]23)OCO4)cc(OC)c1O`, the IC50 in data set [1] was found to be 0.99 µM; in data set [2] it was 0.29 µM; in data set [4] it was 8.8 µM; in data set [5], 24.8 µM. The logP in data set [3] worked out at 0.23.

For `COc1cc([C@@H]2c3cc4c(cc3[C@@H](N[C@@H](Cc3ccc(O)cc3)C(=O)OCCCn3cc(F)c(=O)[nH]c3=O)[C@H]3COC(=O)[C@H]23)OCO4)cc(OC)c1O`, the IC50 in data set [1] came to 26.6 µM; in data set [2] it was 21.7 µM; in [4], 28.6 µM; in data set [5] it was 115 µM. The logP in data set [3] was found to be 0.07.

`COc1cc([C@@H]2c3cc4c(cc3[C@@H](N[C@@H](CC(C)C)C(=O)OCCCCn3cc(F)c(=O)[nH]c3=O)[C@H]3COC(=O)[C@H]23)OCO4)cc(OC)c1O`: the IC50 in data set [1] is 0.73 µM; in [2], less than 0.01 µM; in data set [4], 5.3 µM; in data set [5], 34.5 µM. The compound also displayed a logP in data set [3] of 0.35.

As to `COc1cc([C@@H]2c3cc4c(cc3[C@@H](N[C@H](C(=O)OCCCn3cc(F)c(=O)[nH]c3=O)C(C)C)[C@H]3COC(=O)[C@H]23)OCO4)cc(OC)c1O`, the half-maximal inhibitory concentration (IC50) in data set [1] is 5.8 µM; in data set [2], 1.92 µM; in [4], 13.5 µM; in data set [5], 62.5 µM. The compound also yielded a logP in data set [3] of 0.34.

With `COc1cc([C@@H]2c3cc4c(cc3[C@@H](N[C@@H](C)C(=O)OCCCn3cc(F)c(=O)[nH]c3=O)[C@H]3COC(=O)[C@H]23)OCO4)cc(OC)c1O`, the IC50 was determined as 22.3 µM in data set [1], 2.59 µM in data set [2], 19.5 µM in data set [4] and 40.4 µM in [5]. Moreover, the logP in data set [3] is -0.07.

With `COc1cc([C@@H]2c3cc4c(cc3[C@@H](N[C@@H](CC(C)C)C(=O)OCCCn3cc(F)c(=O)[nH]c3=O)[C@H]3COC(=O)[C@H]23)OCO4)cc(OC)c1O`, the IC50 in data set [1] is 0.13 µM; in data set [2], 0.01 µM; in data set [4], 9.5 µM; in data set [5] it was 59.2 µM. Further, the logP in [3] came out at 0.33.

With `COc1cc([C@@H]2c3cc4c(cc3[C@H](O)[C@H]3COC(=O)[C@H]23)OCO4)cc(OC)c1OC` [PODOFILOX], the IC50 in [1] is 2.75 µM; in data set [2], 7.38 µM; in [4] it was greater than 100 µM; in [5], 50.8 µM. For the same compound, the logP in data set [3] was determined as 0.69.

For the compound `O=c1[nH]cc(F)c(=O)[nH]1` [FLUOROURACIL], the IC50 in data set [4] and in data set [5] was greater than 100 µM in each case.

With `COc1cc([C@@H]2c3cc4c(cc3[C@@H](N[C@@H](Cc3ccccc3)C(=O)OCCCn3cc(F)c(=O)[nH]c3=O)[C@H]3COC(=O)[C@H]23)OCO4)cc(OC)c1O`, the IC50 in [1] was determined as 0.31 µM; in [2], 0.48 µM; in data set [4] it was 5.8 µM; in data set [5], 23.6 µM. This compound also had a logP in [3] of 0.65.
